The source of these data is ChEMBL document CHEMBL1123819, “Synthesis and antifungal activity of a series of novel 1,2-disubstituted propenones” (1987).

What all share (format): functional
For one assay, the system named is Trichophyton benhamiae. The assay can be described thus: Antifungal activity against Trichophyton asteroides was determined in vitro. The essentials:
(§1)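 Broth microdilution in Sabouraud's glucose broth; MIC read as the fungistatic end point. Final inocula were 1 × 10^5 cells/mL for the yeast and 1 × 10^5 conidia/mL for the mould and the dermatophyte.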

In the next assay the test system is Aspergillus fumigatus. The assay can be described thus: Antifungal activity against Aspergillus fumigatus was determined in vitro. The essentials: as §1
A further assay relates to Candida albicans. Put plainly: Antifungal activity against Candida albicans was determined in vitro. The essentials:
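MIC by broth microdilution in microtiter plates. Final inoculum 1 × 10^5 yeast cells per mL of Sabouraud's glucose broth. Fungistatic activity was assessed.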

≈ marks a conversion by molar mass, not a printed value.

`C=C(c1ccccc1OCc1cccc(Cl)c1)n1ccnc1` [CROCONAZOLE]: the MIC was 0.1 µg/mL (≈ 0.322 µM) against Trichophyton benhamiae, 3.1 µg/mL (≈ 9.97 µM) in the assay on Aspergillus fumigatus and 3.1 µg/mL (≈ 9.97 µM) against Candida albicans.
